ChEMBL document CHEMBL2417369, “Synthesis and evaluation of heteroaryl substituted diazaspirocycles as scaffolds to probe the ATP-binding site of protein kinases” (Bioorg Med Chem, 2013)

Key:
[1] = biological target: Proto-oncogene tyrosine-protein kinase Src (Homo sapiens, UniProt P12931); test: Inhibition of SRC (unknown origin) at 30 uM by microfluidic mobility shift assay relative to control
In short: (§1)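 Single-point screen in a 24-enzyme kinase panel using a microfluidic assay. Each compound was tested at […] with ATP at roughly the Km for each enzyme. The pan-AGC inhibitor H-89 served as an internal control on every plate.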

[2] = biological target: Tyrosine-protein kinase Lck (Homo sapiens, UniProt P06239); test: Inhibition of LCK (unknown origin) at 30 uM by microfluidic mobility shift assay relative to control; in short: as §1
[3] = biological target: Tyrosine-protein kinase Lyn (Homo sapiens, UniProt P07948); test: Inhibition of LYN (unknown origin) at 30 uM by microfluidic mobility shift assay relative to control; in short: as §1
[4] = biological target: Tyrosine-protein kinase Fyn (Homo sapiens, UniProt P06241); test: Inhibition of FYN (unknown origin) at 30 uM by microfluidic mobility shift assay relative to control; in short: as §1
[5] = biological target: Protein kinase C (PKC) (Homo sapiens) (UniProt O94806+P41743+P17252+P05129+Q05655+P05771+Q05513+Q02156+P24723+Q15139+Q04759); test: Inhibition of PKC (unknown origin) at 30 uM by microfluidic mobility shift assay relative to control; in short: as §1
[6] = biological target: Insulin receptor (Homo sapiens) (UniProt P06213); test: Inhibition of INSR (unknown origin) at 30 uM by microfluidic mobility shift assay relative to control; in short: as §1
[7] = species on record: Homo sapiens; test: Inhibition of PKA (unknown origin) at 30 uM by microfluidic mobility shift assay relative to control; in short: as §1

Sequence of Tyrosine-protein kinase Lyn (P07948 2-512 limits assumed): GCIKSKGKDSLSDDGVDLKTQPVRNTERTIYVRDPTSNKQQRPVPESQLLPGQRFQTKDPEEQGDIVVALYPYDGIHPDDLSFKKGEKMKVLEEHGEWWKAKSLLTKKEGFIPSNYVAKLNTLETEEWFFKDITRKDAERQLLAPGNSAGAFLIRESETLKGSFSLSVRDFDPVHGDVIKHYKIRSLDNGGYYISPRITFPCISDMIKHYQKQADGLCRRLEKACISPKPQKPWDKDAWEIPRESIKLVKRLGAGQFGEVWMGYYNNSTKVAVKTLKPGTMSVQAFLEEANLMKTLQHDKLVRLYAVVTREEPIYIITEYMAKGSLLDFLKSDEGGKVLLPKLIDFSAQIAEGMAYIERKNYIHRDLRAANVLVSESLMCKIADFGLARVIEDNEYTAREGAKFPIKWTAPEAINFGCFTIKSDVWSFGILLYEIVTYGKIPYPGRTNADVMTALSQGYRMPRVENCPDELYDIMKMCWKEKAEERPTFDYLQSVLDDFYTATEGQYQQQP
Sequence of Tyrosine-protein kinase Lck (P06239 2-509 limits assumed): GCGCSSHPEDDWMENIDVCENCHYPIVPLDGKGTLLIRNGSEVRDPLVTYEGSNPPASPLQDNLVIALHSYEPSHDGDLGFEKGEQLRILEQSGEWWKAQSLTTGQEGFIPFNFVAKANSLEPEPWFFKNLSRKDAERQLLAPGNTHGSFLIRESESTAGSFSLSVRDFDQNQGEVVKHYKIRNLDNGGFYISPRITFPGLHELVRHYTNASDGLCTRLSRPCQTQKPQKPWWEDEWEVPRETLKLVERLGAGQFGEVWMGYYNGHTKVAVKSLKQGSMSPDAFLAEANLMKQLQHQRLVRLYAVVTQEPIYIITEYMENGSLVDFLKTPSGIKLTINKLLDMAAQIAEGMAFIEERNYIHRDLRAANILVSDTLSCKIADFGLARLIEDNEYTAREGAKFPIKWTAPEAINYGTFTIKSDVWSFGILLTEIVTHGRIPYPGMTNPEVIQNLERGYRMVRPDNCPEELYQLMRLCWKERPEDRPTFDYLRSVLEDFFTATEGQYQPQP
Sequence of Proto-oncogene tyrosine-protein kinase Src (P12931 2-536 limits assumed): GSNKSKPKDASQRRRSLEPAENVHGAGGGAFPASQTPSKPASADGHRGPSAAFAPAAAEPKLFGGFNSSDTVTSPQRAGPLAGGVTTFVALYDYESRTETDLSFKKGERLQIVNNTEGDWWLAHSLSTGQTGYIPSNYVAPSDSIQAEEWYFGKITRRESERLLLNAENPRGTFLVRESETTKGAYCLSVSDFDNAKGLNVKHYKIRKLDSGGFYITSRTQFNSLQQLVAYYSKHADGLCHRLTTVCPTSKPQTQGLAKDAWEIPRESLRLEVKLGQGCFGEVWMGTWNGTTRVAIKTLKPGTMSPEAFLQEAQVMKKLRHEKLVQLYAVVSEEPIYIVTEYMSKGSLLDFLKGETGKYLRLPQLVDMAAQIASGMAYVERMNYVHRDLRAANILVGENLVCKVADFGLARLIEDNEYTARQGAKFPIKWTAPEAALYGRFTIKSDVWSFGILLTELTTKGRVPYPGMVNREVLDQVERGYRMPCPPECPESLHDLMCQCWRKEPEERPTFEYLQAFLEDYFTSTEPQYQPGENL
Sequence of Insulin receptor (Homo sapiens) (P06213 28-758 limits assumed): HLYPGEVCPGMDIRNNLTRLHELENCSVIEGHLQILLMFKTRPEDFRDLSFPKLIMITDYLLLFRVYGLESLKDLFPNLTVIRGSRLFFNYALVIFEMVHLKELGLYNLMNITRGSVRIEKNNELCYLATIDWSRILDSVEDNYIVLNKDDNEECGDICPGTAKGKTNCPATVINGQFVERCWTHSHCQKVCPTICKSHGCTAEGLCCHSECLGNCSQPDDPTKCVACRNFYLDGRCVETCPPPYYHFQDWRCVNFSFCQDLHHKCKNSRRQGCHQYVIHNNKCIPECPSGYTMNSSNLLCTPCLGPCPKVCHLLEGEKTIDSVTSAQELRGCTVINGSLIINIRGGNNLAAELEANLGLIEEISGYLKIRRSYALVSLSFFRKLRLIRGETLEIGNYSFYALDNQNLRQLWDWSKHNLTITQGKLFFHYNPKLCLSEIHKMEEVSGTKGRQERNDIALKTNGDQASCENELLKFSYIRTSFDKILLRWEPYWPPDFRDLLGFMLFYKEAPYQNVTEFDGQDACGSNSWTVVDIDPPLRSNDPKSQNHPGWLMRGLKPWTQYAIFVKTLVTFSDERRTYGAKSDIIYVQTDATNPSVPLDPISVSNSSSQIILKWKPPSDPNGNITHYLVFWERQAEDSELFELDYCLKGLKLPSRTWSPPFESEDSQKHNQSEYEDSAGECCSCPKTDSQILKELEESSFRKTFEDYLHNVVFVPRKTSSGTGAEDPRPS
Sequence of Insulin receptor (Homo sapiens) (P06213 763-1382 limits assumed): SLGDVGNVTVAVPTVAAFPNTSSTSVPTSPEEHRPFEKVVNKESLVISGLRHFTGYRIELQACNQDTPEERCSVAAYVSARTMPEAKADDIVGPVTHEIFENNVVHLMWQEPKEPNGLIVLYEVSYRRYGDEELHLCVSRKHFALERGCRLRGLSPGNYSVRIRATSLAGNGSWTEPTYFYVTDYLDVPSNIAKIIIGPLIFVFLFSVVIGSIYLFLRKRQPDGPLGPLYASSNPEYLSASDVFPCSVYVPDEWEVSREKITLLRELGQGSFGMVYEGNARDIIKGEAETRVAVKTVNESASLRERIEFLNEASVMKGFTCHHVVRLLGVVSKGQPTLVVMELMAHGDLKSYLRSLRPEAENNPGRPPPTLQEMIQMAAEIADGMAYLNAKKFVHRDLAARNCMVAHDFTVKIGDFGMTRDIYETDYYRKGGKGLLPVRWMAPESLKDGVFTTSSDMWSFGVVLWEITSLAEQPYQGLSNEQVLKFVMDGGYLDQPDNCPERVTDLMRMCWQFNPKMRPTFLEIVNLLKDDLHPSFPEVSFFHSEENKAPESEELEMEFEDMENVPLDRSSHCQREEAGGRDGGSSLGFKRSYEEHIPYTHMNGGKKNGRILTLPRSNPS
Sequence of Tyrosine-protein kinase Fyn (P06241 2-537 limits assumed): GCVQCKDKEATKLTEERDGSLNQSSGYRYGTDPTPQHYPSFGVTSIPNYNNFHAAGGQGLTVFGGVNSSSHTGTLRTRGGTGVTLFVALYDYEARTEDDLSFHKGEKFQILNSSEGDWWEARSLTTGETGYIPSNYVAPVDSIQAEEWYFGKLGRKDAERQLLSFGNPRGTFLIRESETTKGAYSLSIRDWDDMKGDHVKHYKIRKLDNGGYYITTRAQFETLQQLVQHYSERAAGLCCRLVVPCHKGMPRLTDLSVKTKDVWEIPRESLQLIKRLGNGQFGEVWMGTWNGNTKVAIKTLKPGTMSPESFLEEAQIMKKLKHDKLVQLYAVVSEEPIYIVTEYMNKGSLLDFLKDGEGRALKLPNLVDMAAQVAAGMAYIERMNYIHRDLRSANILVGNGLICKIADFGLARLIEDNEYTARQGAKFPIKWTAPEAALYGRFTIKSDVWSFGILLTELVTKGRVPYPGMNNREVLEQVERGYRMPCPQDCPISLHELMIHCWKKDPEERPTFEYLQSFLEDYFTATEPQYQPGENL

## O=S(=O)(NCCNC/C=C/c1ccc(Br)cc1)c1cccc2cnccc12
[1]
  inhibition: 4%
[2]
  inhibition: 22%
[3]
  inhibition: 50%
[4]
  inhibition: 14%
[5]
  inhibition: 64%
[6]
  inhibition: 29%
[7]
  inhibition: 100%
